From ChEMBL document CHEMBL1141369, “Salinosporamides D-J from the marine actinomycete Salinispora tropica, bromosalinosporamide, and thioester derivatives are potent inhibitors of the 20S proteasome” (J Nat Prod, 2007)

How the values were obtained:
[1] = Inhibition of CT-L activity of rabbit muscle 20S proteasome; type: tissue-based, Oryctolagus cuniculus, Muscle tissue
Outline: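 Serially diluted compound added in duplicate and preincubated 5 min at 37 °C. Reaction started with Suc-LLVY-AMC at 20 µM final, fluorescence read at ex 390/em 460 nm. IC50 from sigmoidal variable-slope fit, mean ± SD of at least three independent experiments.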

RPMI-8226 = test: Cytotoxicity against human RPMI 8226 cells; type: cell-based
Outline: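 Seeded at 2 × 10^4 cells/well, then serially diluted compound added in triplicate for 48 h. Growth read by resazurin reduction (fluorescence). IC50 = concentration giving 50% of maximal observed growth inhibition, from sigmoidal dose-response fit.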

Row | SMILES | IC50 [1] | IC50 (RPMI-8226)
1 | COC(=O)[C@@H](CSC(=O)[C@]1([C@@H](O)[C@@H]2C=CCCC2)NC(=O)[C@H](CCCl)[C@]1(C)O)NC(C)=O | 4 nM | 9.7 nM
2 | COC(=O)CCSC(=O)[C@]1([C@@H](O)[C@@H]2C=CCCC2)NC(=O)[C@@H]2CCO[C@@]21C | 230 nM | 7500 nM
3 | COC(=O)CCSC(=O)[C@]1([C@@H](O)[C@@H]2C=CCCC2)NC(=O)[C@H](CCCl)[C@]1(C)O | 9.3 nM | 11 nM
4 | CC[C@H]1C(=O)N[C@](C(=O)SCCC(=O)OC)([C@@H](O)[C@@H]2C=CCCC2)[C@@]1(C)O | 50 nM | 8000 nM
5 | C[C@@]12OC(=O)[C@]1(CC1C=CCCC1)NC(=O)[C@@H]2CCCl (stereo not given in full) [SALINOSPORAMIDE J] | 52 nM | 250 nM
